Measurements reported in ChEMBL document CHEMBL1250496, “Novel 6,12-disubstituted chrysene as potent anticancer agent: synthesis, in vitro and in vivo study” (Eur J Med Chem, 2010).

How the values were obtained:
[1] = system: HL-60; assay: Cytotoxicity against human HL60 cells after 72 hrs by MTT assay; type: functional, cell-based; conditions: HL-60, 72 h
How it was run: (§1)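 Cells were exposed continuously to drug for 72 h, with dilutions made in RPMI 1640 + 10% FBS and final solvent below 0.625%. Relative growth was read by MTT, and IC50 was reported in μM.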

[2] = system: HT-29; assay: Cytotoxicity against human HT-29 cells after 72 hrs by MTT assay; type: functional, cell-based; how it was run: as §1
[3] = Cytotoxicity against human BRO cells after 72 hrs by MTT assay; type: functional, cell-based; how it was run: as §1
[4] = system: MCF7; assay: Cytotoxicity against human MCF7 cells after 72 hrs by MTT assay; type: functional, cell-based; how it was run: as §1
[5] = system: SK-OV-3; assay: Cytotoxicity against human SKOV3 cells after 72 hrs by MTT assay; type: functional, cell-based; how it was run: as §1
[6] = system: PC-3; assay: Cytotoxicity against human PC3 cells after 72 hrs by MTT assay; type: functional, cell-based; how it was run: as §1
[7] = system: P388; assay: Cytotoxicity against mouse P388 cells after 72 hrs by MTT assay; type: functional, cell-based; how it was run: as §1
[8] = system: SK-OV-3; assay: Antitumor activity against human SKOV3 xenografted in mouse assessed as reduction in tumor volume at 40 mg/kg, ip for 5 days; type: functional; parameters: scale not given: the % may be the effect or the level left; conditions: route intraperitoneal
How it was run: (§2)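 Female nu/nu mice, 6-10 weeks old. SKOV-3 cells were harvested at 80% confluence with viability >90% by trypan blue, washed, resuspended in PBS and given i.p. at 0.65 × 10^6 per mouse. Mice were sacrificed at 7 weeks and tumors counted and total volume measured per mouse.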

[9] = system: SK-OV-3; assay: Antitumor activity against human SKOV3 xenografted in mouse assessed as reduction in tumor number at 40 mg/kg, ip for 5 days; type: functional; parameters: scale not given: the % may be the effect or the level left; conditions: route intraperitoneal; how it was run: as §2
[10] = system: Mus musculus; assay: Toxicity in mouse assessed as weight loss at 40 mg/kg, ip; type: organism-based; parameters: dose 40 mg/kg, route intraperitoneal; conditions: in vivo

Q: Which IC50 [1] does the source give for `O=C(CCC(=O)N1CCCCC1)Nc1cc2c3ccccc3ccc2c2ccccc12` here?
A: Its IC50 is 18.8 µM.

Q: And the IC50 ([2]; Homo sapiens, HT-29, 72 h)?
A: The IC50 was 33.3 µM.

Q: What about the IC50 ([3]; Homo sapiens, BRO, 72 h) of the same compound?
A: Its IC50 is greater than 100 µM.

Q: What about the IC50 ([4]; Homo sapiens, MCF7, 72 h) of the same compound?
A: Its IC50 is 24.5 µM.

Q: What about the IC50 ([5]; Homo sapiens, SK-OV-3, 72 h) of the same compound?
A: The IC50 was 21 µM.

Q: What about the IC50 ([6]; Homo sapiens, PC-3, 72 h) of the same compound?
A: The IC50 was 50.4 µM.

Q: For `O=C(CCC(=O)N1CCCCC1)Nc1cc2c3ccccc3c(NC(=O)CCC(=O)N3CCCCC3)cc2c2ccccc12`, which IC50 [1] is on record?
A: Its IC50 is 25 µM.

Q: And the IC50 ([2]; Homo sapiens, HT-29, 72 h)?
A: Its IC50 is 41.1 µM.

Q: And the IC50 ([3]; Homo sapiens, BRO, 72 h)?
A: Its IC50 is 44.3 µM.

Q: And the IC50 ([4]; Homo sapiens, MCF7, 72 h)?
A: Its IC50 is 21 µM.

Q: And the IC50 ([5]; Homo sapiens, SK-OV-3, 72 h)?
A: The IC50 was 22 µM.

Q: And the IC50 ([6]; Homo sapiens, PC-3, 72 h)?
A: Its IC50 is 24.4 µM.

Q: What about the IC50 ([7]; Mus musculus, P388, 72 h) of the same compound?
A: Its IC50 is 37.8 µM.

Q: With `CN1CCN(C(=O)CCC(=O)Nc2cc3c4ccccc4c(NC(=O)CCC(=O)N4CCN(C)CC4)cc3c3ccccc23)CC1` as the compound, how does the IC50 [1] read?
A: The IC50 was 42.1 µM.

Q: And the IC50 ([2]; Homo sapiens, HT-29, 72 h)?
A: The IC50 was 66.6 µM.

Q: What about the IC50 ([3]; Homo sapiens, BRO, 72 h) of the same compound?
A: Its IC50 is 57.3 µM.

Q: And the IC50 ([4]; Homo sapiens, MCF7, 72 h)?
A: Its IC50 is 75 µM.

Q: And the IC50 ([5]; Homo sapiens, SK-OV-3, 72 h)?
A: The IC50 was 72.2 µM.

Q: What about the IC50 ([6]; Homo sapiens, PC-3, 72 h) of the same compound?
A: Its IC50 is 15.5 µM.

Q: And the IC50 ([7]; Mus musculus, P388, 72 h)?
A: The IC50 was 98 µM.

Q: What does the source list for `CN1CCN(CCCCNc2cc3c4ccccc4c(NCCCCN4CCN(C)CC4)cc3c3ccccc23)CC1`?
A: IC50 [1]: 0.9 µM; IC50 ([2]; Homo sapiens, HT-29, 72 h): 2.1 µM; IC50 ([3]; bro): 3.8 µM; IC50 ([4]; Homo sapiens, MCF7, 72 h): 1.7 µM; IC50 ([5]; Homo sapiens, SK-OV-3, 72 h): 0.9 µM; IC50 ([6]; Homo sapiens, PC-3, 72 h): 1.2 µM; IC50 ([7]; p388): 1.7 µM

Q: Which IC50 ([2]; ht-29) does the source give for `CN1CCN(CCCCNc2cc3c4ccccc4c(NCCCCN4CCN(C)CC4)cc3c3ccccc23)CC1.Cl` here?
A: Its IC50 is 1.6 µM.

Q: And the IC50 ([3]; bro)?
A: The IC50 was 0.6 µM.

Q: What about the Activity [8] of the same compound?
A: The Activity was 47%.

Q: What about the IC50 ([4]; mcf7) of the same compound?
A: The IC50 was 1.2 µM.

Q: What about the Activity [9] of the same compound?
A: Its Activity is 35%.

Q: What about the IC50 ([5]; sk-ov-3) of the same compound?
A: The IC50 was 1 µM.

Q: And the IC50 ([6]; pc-3)?
A: The IC50 was 2.1 µM.

Q: And the IC50 ([7]; p388)?
A: Its IC50 is 0.8 µM.

Q: What about the Activity [10] of the same compound?
A: The Activity was 5%.

Q: For `c1ccc2c(c1)ccc1c3ccccc3c(NCCCCN3CCCCC3)cc21`, which IC50 [1] is on record?
A: Its IC50 is 1.1 µM.

Q: What about the IC50 ([2]; Homo sapiens, HT-29, 72 h) of the same compound?
A: The IC50 was 2.4 µM.

Q: And the IC50 ([3]; Homo sapiens, BRO, 72 h)?
A: The IC50 was 3.4 µM.

Q: What about the IC50 ([4]; Homo sapiens, MCF7, 72 h) of the same compound?
A: The IC50 was 2.3 µM.

Q: What about the IC50 ([5]; Homo sapiens, SK-OV-3, 72 h) of the same compound?
A: The IC50 was 4.4 µM.

Q: And the IC50 ([6]; Homo sapiens, PC-3, 72 h)?
A: Its IC50 is 3.7 µM.

Q: What about the IC50 ([7]; Mus musculus, P388, 72 h) of the same compound?
A: Its IC50 is 2.2 µM.

Q: Which IC50 [1] does the source give for `CN1CCN(CCCCNc2cc3c4ccccc4ccc3c3ccccc23)CC1` here?
A: The IC50 was 5.3 µM.

Q: And the IC50 ([2]; Homo sapiens, HT-29, 72 h)?
A: The IC50 was 14.3 µM.

Q: What about the IC50 ([3]; Homo sapiens, BRO, 72 h) of the same compound?
A: Its IC50 is 13.9 µM.

Q: And the IC50 ([4]; Homo sapiens, MCF7, 72 h)?
A: Its IC50 is 6.4 µM.

Q: What about the IC50 ([5]; Homo sapiens, SK-OV-3, 72 h) of the same compound?
A: The IC50 was 8.4 µM.

Q: And the IC50 ([6]; Homo sapiens, PC-3, 72 h)?
A: The IC50 was 10 µM.

Q: And the IC50 ([7]; Mus musculus, P388, 72 h)?
A: The IC50 was 19.5 µM.

Q: Which IC50 [1] does the source give for `c1ccc2c(c1)c(NCCCCN1CCCCC1)cc1c3ccccc3c(NCCCCN3CCCCC3)cc21` here?
A: Its IC50 is 0.8 µM.

Q: What about the IC50 ([2]; Homo sapiens, HT-29, 72 h) of the same compound?
A: The IC50 was 1.2 µM.

Q: What about the IC50 ([3]; Homo sapiens, BRO, 72 h) of the same compound?
A: Its IC50 is 1.7 µM.

Q: What about the IC50 ([4]; Homo sapiens, MCF7, 72 h) of the same compound?
A: The IC50 was 1.4 µM.

Q: And the IC50 ([5]; Homo sapiens, SK-OV-3, 72 h)?
A: Its IC50 is 1.9 µM.

Q: And the IC50 ([6]; Homo sapiens, PC-3, 72 h)?
A: The IC50 was 0.8 µM.

Q: And the IC50 ([7]; Mus musculus, P388, 72 h)?
A: The IC50 was 2 µM.

Q: What does the source list for `CN1CCN(C(=O)CCC(=O)Nc2cc3c4ccccc4ccc3c3ccccc23)CC1`?
A: IC50 [1]: 9.5 µM; IC50 ([2]; Homo sapiens, HT-29, 72 h): 9.3 µM; IC50 ([3]; Homo sapiens, BRO, 72 h): 41.6 µM; IC50 ([4]; Homo sapiens, MCF7, 72 h): 7.1 µM; IC50 ([5]; Homo sapiens, SK-OV-3, 72 h): 11.1 µM; IC50 ([6]; Homo sapiens, PC-3, 72 h): 18.4 µM; IC50 ([7]; Mus musculus, P388, 72 h): 6 µM
